The source made the active and inactive calls. The rule behind the calls is not given here.
Assays:
SF-295 [1] = test: Effect on morphology of human SF295 cells assessed as induction of ruffled F-actin at 10 uM after 24 hrs using DAPI staining by multi-photon microscopy; format: functional, cell-based
Method in brief: (§1)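 Cells grown on sterile coverslips to 65% confluency, then treated. Then fixed in 3.7% formaldehyde for 15 min, permeabilized in 0.2% Triton X-100 for 4 min, blocked in 1% BSA for 30 min and stained 20 min with phalloidin for F-actin. Mounted in DAPI-containing medium, imaged by multi-photon microscopy. SF-295 kept in RPMI 1640; A549 in F-12; both with 10% FCS.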

A549 [2] = test: Effect on morphology in human A549 cells assessed as induction of ruffled F-actin at 10 uM after 24 hrs using DAPI staining by multi-photon microscopy; format: functional, cell-based; method in brief: as §1
SF-539 = test: Cytotoxicity against human SF539 cells after 44 hrs by MTT assay; format: functional; settings: SF-539, 44 h
SF-295 [3] = test: Cytotoxicity against human SF295 cells after 44 hrs by MTT assay; format: functional, cell-based; settings: SF-295, 44 h
Method in brief: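 SF-295 glioblastoma cells grown in RPMI 1640 with 10% fetal calf serum and pen-strep at 37 °C, 5% CO2. Plated in 24-well plates and dosed at 65% confluency. Thiazolyl blue tetrazolium added 44 h after treatment. At 48 h, HCl/Triton X-100/isopropanol solubiliser added, then overnight at 37 °C with gentle agitation. Absorbance read at 540 nm, 630 nm reference.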

SNB-75 = test: Cytotoxicity against human SNB75 cells after 44 hrs by MTT assay; format: functional; settings: SNB-75, 44 h
A549 [4] = test: Effect on morphology of human A549 cells at 500 nM after 24 hrs using DAPI staining by multi-photon microscopy; format: functional, cell-based; method in brief: as §1
A549 [5] = test: Effect on morphology of human A549 cells at 500 nM after 48 hrs using DAPI staining by multi-photon microscopy; format: functional, cell-based; method in brief: as §1
SF-295 [6] = test: Effect on morphology of human SF295 cells at 500 nM after 24 hrs using DAPI staining by multi-photon microscopy; format: functional, cell-based; method in brief: as §1
SF-295 [7] = test: Effect on morphology of human SF295 cells at 500 nM after 48 hrs using DAPI staining by multi-photon microscopy; format: functional, cell-based; method in brief: as §1
A549 [8] = test: Cytotoxicity against human A549 cells after 44 hrs by MTT assay; format: functional, cell-based
Method in brief: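 A549 cells in F-12 medium with 10% fetal calf serum and pen-strep, 37 °C, 5% CO2, treated in 24-well plates at 65% confluency. MTT added 44 h after treatment; at 48 h, solubilizer (HCl, Triton X-100, isopropanol) added, overnight at 37 °C with gentle agitation. Absorbance read at 540 nm with 630 nm reference.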

SF-295 [9] = test: Effect on cytosolic localization in human SF295 cells assessed as increase in fluorescence intensity at 100 nM by fluorescence microscopy; format: functional, cell-based
Method in brief: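 SF-295 cells on sterile coverslips at 65% confluency, treated for varied intervals across a concentration range. Washed three times in complete medium to remove compound, mounted right away, and live compound fluorescence imaged by multi-photon microscopy against untreated-cell autofluorescence.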

SF-295 [10] = test: Inhibition of ROCK in human SF295 cells assessed as change in morphology at 10 uM after 24 hrs using DAPI staining by multi-photon microscopy; format: cell-based; method in brief: as §1

Structure (SMILES): C[C@@H](N)[C@H]1CC[C@H](C(=O)Nc2ccncc2)CC1
- Activity (SF-295 [1]): Active
- Activity (A549 [2]): Active

Structure (SMILES): CC(C)=CCC/C(C)=C/Cc1c(O)cc(/C=C/c2cc(O)c3c(c2)C[C@@H]2C(C)(C)[C@H](O)[C@H](O)C[C@@]2(C)O3)cc1O [SCHWEINFURTHIN A]
- GI50 (SF-539): 10 nM
- GI50 (SF-295 [3]): 11 nM
- GI50 (SNB-75): 15 nM

Structure (SMILES): COc1cc(/C=C/c2cc(O)c(/C=C/c3cccc(O)c3)c(O)c2)cc2c1O[C@]1(C)CC[C@@H](O)C(C)(C)[C@H]1C2
- Activity (A549 [4]): inactive
- IC50 (SF-295 [3]): 800 nM
- Activity (A549 [5]): inactive
- Activity (SF-295 [6]): inactive
- Activity (SF-295 [7]): Active
- Activity (A549 [8]): Active
- Activity (SF-295 [9]): Active
- Activity (SF-295 [10]): Active

Structure (SMILES): COc1cc(/C=C/c2cc(O)c(C/C=C(\C)CCC=C(C)C)c(O)c2)cc2c1O[C@]1(C)CC[C@@H](O)C(C)(C)[C@H]1C2
- Activity (SF-295 [10]): Active

— ChEMBL document CHEMBL1152945, “Synthesis and biological activity of a fluorescent schweinfurthin analogue” (Bioorg Med Chem, 2009)
